Measured values taken from ChEMBL document CHEMBL1671627, “Increasing trends in antimicrobial resistance among clinically important anaerobes and Bacteroides fragilis isolates causing nosocomial infections: emerging resistance to carbapenems” (2008).
In brackets after ≈: the same amount, converted by molar mass.

Experiments:
[1] = tested on: Peptoniphilus asaccharolyticus; test: Antibacterial activity against beta-lactamase producing Peptoniphilus asaccharolyticus assessed as resistant isolates by CLSI agar dilution method in presence of clavulanate; assay type: functional
Method in brief: (§1)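 207 nonduplicate anaerobic blood isolates from patients with bloodstream infections at NTUH, collected January–December 2006. MICs were determined by agar dilution following CLSI guidelines. Inocula were applied with a Steers replicator onto supplemented Brucella blood agar and incubated 48 h at 35°C in an anaerobic chamber. MIC was the lowest concentration inhibiting growth. B. fragilis ATCC 25285, B. thetaiotaomicron ATCC 29741 and E. lentum ATCC 43055 served as controls in each run.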

Clostridium tertium [2] = test: Antibacterial activity against beta-lactamase producing Clostridium tertium by CLSI agar dilution method in presence of clavulanate; assay type: functional
Method in brief: (§2)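 CLSI agar dilution MICs for anaerobic blood isolates (nonduplicate) collected from bloodstream-infection patients at a Taiwanese tertiary hospital, January–December 2006. Isolates were spotted by Steers replicator onto supplemented Brucella blood agar and incubated anaerobically for 48 h at 35°C. MIC was the lowest drug concentration inhibiting growth. Each run included B. fragilis ATCC 25285, B. thetaiotaomicron ATCC 29741 and E. lentum ATCC 43055 as quality-control strains.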

Prevotella buccae [3] = test: Antibacterial activity against Prevotella buccae assessed as resistant isolates by CLSI agar dilution method in presence of clavulanate; assay type: functional, Segatella buccae; method in brief: as §1
[4] = tested on: Fusobacterium necrophorum; test: Antibacterial activity against Fusobacterium necrophorum by CLSI agar dilution method in presence of clavulanate; assay type: functional
Method in brief: (§3)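 Agar dilution per CLSI guidelines on nonduplicate anaerobic bloodstream isolates collected at NTUH, January to December 2006. Isolates were spotted by Steers replicator onto supplemented Brucella blood agar and incubated anaerobically for 48 h at 35°C. MIC was the lowest drug concentration that inhibited growth. B. fragilis ATCC 25285, B. thetaiotaomicron ATCC 29741 and E. lentum ATCC 43055 were run as QC in each run.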

Prevotella intermedia [5] = test: Antibacterial activity against Prevotella intermedia assessed as resistant isolates by CLSI agar dilution method in presence of clavulanate; assay type: functional; method in brief: as §1
Parvimonas micra [6] = test: Antibacterial activity against beta-lactamase producing Micromonas micros assessed as susceptible isolates by CLSI agar dilution method in presence of clavulanate; assay type: functional; method in brief: as §2
Clostridium tertium [7] = test: Antibacterial activity against beta-lactamase producing Clostridium tertium assessed as susceptible isolates by CLSI agar dilution method in presence of clavulanate; assay type: functional; method in brief: as §2
Bacteroides uniformis [8] = test: Antibacterial activity against beta-lactamase producing Bacteroides uniformis assessed as resistant isolates by CLSI agar dilution method in presence of clavulanate; assay type: functional; method in brief: as §1
Bacteroides fragilis [9] = test: Antibacterial activity against Bacteroides fragilis by CLSI agar dilution method in presence of clavulanate; assay type: functional; method in brief: as §3
Fusobacterium varium [10] = test: Antibacterial activity against Fusobacterium varium by CLSI agar dilution method in presence of clavulanate; assay type: functional; method in brief: as §3
Prevotella buccae [11] = test: Antibacterial activity against Prevotella buccae by CLSI agar dilution method in presence of clavulanate; assay type: functional; details: Segatella buccae; method in brief: as §3
Bacteroides uniformis [12] = test: Antibacterial activity against beta-lactamase producing Bacteroides uniformis assessed as susceptible isolates by CLSI agar dilution method in presence of clavulanate; assay type: functional; method in brief: as §3
Clostridium septicum [13] = test: Antibacterial activity against beta-lactamase producing Clostridium septicum assessed as susceptible isolates by CLSI agar dilution method; assay type: functional
Clostridium septicum [14] = test: Antibacterial activity against beta-lactamase producing Clostridium septicum assessed as resistant isolates by CLSI agar dilution method in presence of Tazobactam; assay type: functional; method in brief: as §1
[15] = tested on: Prevotella melaninogenica; test: Antibacterial activity against Prevotella melaninogenica by CLSI agar dilution method; assay type: functional
Finegoldia magna = test: Antibacterial activity against beta-lactamase producing Finegoldia magna assessed as susceptible isolates by CLSI agar dilution method; assay type: functional
Clostridium tertium [16] = test: Antibacterial activity against beta-lactamase producing Clostridium tertium by CLSI agar dilution method in presence of Tazobactam; assay type: functional; method in brief: as §2
Fusobacterium nucleatum [17] = test: Antibacterial activity against Fusobacterium nucleatum by CLSI agar dilution method; assay type: functional
[18] = tested on: Bacteroides thetaiotaomicron; test: Antibacterial activity against beta-lactamase producing Bacteroides thetaiotaomicron by CLSI agar dilution method; assay type: functional
Parvimonas micra [19] = test: Antibacterial activity against beta-lactamase producing Micromonas micros assessed as resistant isolates by CLSI agar dilution method in presence of Tazobactam; assay type: functional; method in brief: as §1
Fusobacterium mortiferum = test: Antibacterial activity against Fusobacterium mortiferum assessed as susceptible isolates by CLSI agar dilution method in presence of Tazobactam; assay type: functional; method in brief: as §3
Prevotella bivia [20] = test: Antibacterial activity against Prevotella bivia assessed as susceptible isolates by CLSI agar dilution method in presence of Tazobactam; assay type: functional; method in brief: as §3
Fusobacterium varium [21] = test: Antibacterial activity against Fusobacterium varium assessed as susceptible isolates by CLSI agar dilution method; assay type: functional
Prevotella buccae [22] = test: Antibacterial activity against Prevotella buccae assessed as susceptible isolates by CLSI agar dilution method in presence of Tazobactam; assay type: functional, Segatella buccae; method in brief: as §3
[23] = tested on: Fusobacterium necrophorum; test: Antibacterial activity against Fusobacterium necrophorum by CLSI agar dilution method in presence of Tazobactam; assay type: functional; method in brief: as §3
Bacteroides fragilis [24] = test: Antibacterial activity against Bacteroides fragilis assessed as resistant isolates by CLSI agar dilution method; assay type: functional
Bacteroides caccae [25] = test: Antibacterial activity against beta-lactamase producing Bacteroides caccae by CLSI agar dilution method in presence of Tazobactam; assay type: functional; method in brief: as §3
Bacteroides uniformis [26] = test: Antibacterial activity against beta-lactamase producing Bacteroides uniformis assessed as resistant isolates by CLSI agar dilution method in presence of Tazobactam; assay type: functional; method in brief: as §1
Bacteroides caccae [27] = test: Antibacterial activity against beta-lactamase producing Bacteroides caccae assessed as resistant isolates by CLSI agar dilution method in presence of Tazobactam; assay type: functional; method in brief: as §1
[28] = tested on: Prevotella melaninogenica; test: Antibacterial activity against Prevotella melaninogenica assessed as susceptible isolates by CLSI agar dilution method; assay type: functional
Prevotella intermedia [29] = test: Antibacterial activity against Prevotella intermedia assessed as resistant isolates by CLSI agar dilution method in presence of Tazobactam; assay type: functional; method in brief: as §1
Bacteroides caccae [30] = test: Antibacterial activity against beta-lactamase producing Bacteroides caccae assessed as resistant isolates by CLSI agar dilution method; assay type: functional
[31] = tested on: Peptostreptococcus anaerobius; test: Antibacterial activity against beta-lactamase producing Peptostreptococcus anaerobius by CLSI agar dilution method in presence of Tazobactam; assay type: functional; method in brief: as §2
[32] = tested on: Peptoniphilus asaccharolyticus; test: Antibacterial activity against beta-lactamase producing Peptoniphilus asaccharolyticus assessed as susceptible isolates by CLSI agar dilution method in presence of Tazobactam; assay type: functional; method in brief: as §2
[33] = tested on: Fusobacterium necrophorum; test: Antibacterial activity against Fusobacterium necrophorum assessed as resistant isolates by CLSI agar dilution method; assay type: functional
Prevotella bivia [34] = test: Antibacterial activity against Prevotella bivia by CLSI agar dilution method in presence of Tazobactam; assay type: functional; method in brief: as §3
Fusobacterium nucleatum [35] = test: Antibacterial activity against Fusobacterium nucleatum assessed as resistant isolates by CLSI agar dilution method in presence of Tazobactam; assay type: functional; method in brief: as §1
Prevotella intermedia [36] = test: Antibacterial activity against Prevotella intermedia by CLSI agar dilution method; assay type: functional

CC1(C)S[C@@H]2[C@H](NC(=O)[C@H](N)c3ccc(O)cc3)C(=O)N2[C@H]1C(=O)O [AMOXICILLIN]
Activity [1]: 3% | MIC50 (Clostridium tertium [2]): 0.5 µg/mL | MIC90 (Clostridium tertium [2]): 2 µg/mL | Activity (Prevotella buccae [3]): 6% | MIC50 [4]: 2 µg/mL | MIC90 [4]: 4 µg/mL | Activity (Prevotella intermedia [5]): 6% | Activity (Parvimonas micra [6]): 94% | Activity (Clostridium tertium [7]): 96% | Activity (Bacteroides uniformis [8]): 30% | MIC50 (Bacteroides fragilis [9]): 4 µg/mL | MIC90 (Bacteroides fragilis [9]): 32 µg/mL | MIC50 (Fusobacterium varium [10]): 2 µg/mL | MIC90 (Fusobacterium varium [10]): 4 µg/mL | MIC50 (Prevotella buccae [11]): 4 µg/mL | MIC90 (Prevotella buccae [11]): 16 µg/mL | Activity (Bacteroides uniformis [12]): 53%

CCN1CCN(C(=O)N[C@@H](C(=O)N[C@@H]2C(=O)N3[C@@H]2SC(C)(C)[C@@H]3C(=O)O)c2ccccc2)C(=O)C1=O [PIPERACILLIN]
Activity (Clostridium septicum [13]): 100% | Activity (Clostridium septicum [14]): 0% | MIC50 [15]: 16 µg/mL (≈ 30.9 µM) | MIC90 [15]: 128 µg/mL (≈ 247 µM) | Activity (Finegoldia magna): 97% | MIC50 (Clostridium tertium [16]): 0.5 µg/mL | MIC90 (Clostridium tertium [16]): 2 µg/mL | MIC50 (Fusobacterium nucleatum [17]): 2 µg/mL (≈ 3.86 µM) | MIC90 (Fusobacterium nucleatum [17]): 8 µg/mL (≈ 15.5 µM) | MIC50 [18]: 32 µg/mL (≈ 61.8 µM) | MIC90 [18]: > 128 µg/mL | Activity (Parvimonas micra [19]): 0% | Activity (Fusobacterium mortiferum): 100% | Activity (Prevotella bivia [20]): 100% | Activity (Fusobacterium varium [21]): 90% | Activity (Prevotella buccae [22]): 100% | MIC50 [23]: 0.5 µg/mL | MIC90 [23]: 2 µg/mL | Activity (Bacteroides fragilis [24]): 35% | MIC50 (Bacteroides caccae [25]): 8 µg/mL | MIC90 (Bacteroides caccae [25]): 16 µg/mL | Activity (Bacteroides uniformis [26]): 4% | Activity (Bacteroides caccae [27]): 4% | Activity [28]: 71% | Activity (Prevotella intermedia [29]): 0% | Activity (Bacteroides caccae [30]): 65% | MIC [31]: 0.03 µg/mL | MIC50 [31]: 0.03 µg/mL | MIC90 [31]: 2 µg/mL | Activity [32]: 97% | Activity [33]: 10% | MIC (Prevotella bivia [34]): 0.03 µg/mL | MIC50 (Prevotella bivia [34]): 0.03 µg/mL | MIC90 (Prevotella bivia [34]): 1 µg/mL | Activity (Fusobacterium nucleatum [35]): 0% | MIC50 (Prevotella intermedia [36]): 16 µg/mL (≈ 30.9 µM) | MIC90 (Prevotella intermedia [36]): 128 µg/mL (≈ 247 µM)
